From ChEMBL document CHEMBL4354871, “Discovery of Selective Small Molecule Degraders of BRAF-V600E” (J Med Chem, 2020) come the findings set out here.

Molecules are shown by their SMILES. pIC50, pKd: −log10 of the molar value. Active and inactive are the calls of the source. No cut-off for these calls is given here.

The target of series [1] is Serine/threonine-protein kinase B-raf (Homo sapiens, UniProt P15056, V600E). Description: Binding affinity to DNA-tagged BRAF (unknown origin) V600E mutant by KINOMEscan assay.
Chain of Serine/threonine-protein kinase B-raf (Homo sapiens, UniProt P15056, V600E) (P15056 2-766 V600E limits assumed): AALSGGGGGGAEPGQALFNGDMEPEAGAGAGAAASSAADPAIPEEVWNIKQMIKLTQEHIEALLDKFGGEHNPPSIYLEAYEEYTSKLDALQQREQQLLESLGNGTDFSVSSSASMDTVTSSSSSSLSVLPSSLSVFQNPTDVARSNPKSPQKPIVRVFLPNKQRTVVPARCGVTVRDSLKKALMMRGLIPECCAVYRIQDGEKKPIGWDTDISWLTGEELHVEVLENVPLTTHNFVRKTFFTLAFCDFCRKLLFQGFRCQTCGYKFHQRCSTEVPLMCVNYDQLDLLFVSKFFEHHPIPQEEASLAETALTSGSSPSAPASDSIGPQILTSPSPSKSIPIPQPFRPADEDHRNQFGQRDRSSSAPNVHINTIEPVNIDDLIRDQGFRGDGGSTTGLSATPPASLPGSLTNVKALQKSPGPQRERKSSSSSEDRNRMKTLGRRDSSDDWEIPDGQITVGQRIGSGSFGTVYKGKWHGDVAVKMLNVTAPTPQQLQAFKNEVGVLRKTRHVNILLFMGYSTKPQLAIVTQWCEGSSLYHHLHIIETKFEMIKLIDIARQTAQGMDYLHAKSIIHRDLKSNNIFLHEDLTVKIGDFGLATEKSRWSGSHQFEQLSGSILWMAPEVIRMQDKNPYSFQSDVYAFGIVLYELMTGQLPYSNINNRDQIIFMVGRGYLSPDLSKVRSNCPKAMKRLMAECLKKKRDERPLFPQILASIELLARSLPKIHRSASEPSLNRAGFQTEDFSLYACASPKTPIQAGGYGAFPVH
Series [2] deals with T1, Serine/threonine-protein kinase B-raf (Homo sapiens, UniProt P15056). Description: Binding affinity to DNA-tagged BRAF (unknown origin) by KINOMEscan assay.
T1 sequence (P15056 whole entry): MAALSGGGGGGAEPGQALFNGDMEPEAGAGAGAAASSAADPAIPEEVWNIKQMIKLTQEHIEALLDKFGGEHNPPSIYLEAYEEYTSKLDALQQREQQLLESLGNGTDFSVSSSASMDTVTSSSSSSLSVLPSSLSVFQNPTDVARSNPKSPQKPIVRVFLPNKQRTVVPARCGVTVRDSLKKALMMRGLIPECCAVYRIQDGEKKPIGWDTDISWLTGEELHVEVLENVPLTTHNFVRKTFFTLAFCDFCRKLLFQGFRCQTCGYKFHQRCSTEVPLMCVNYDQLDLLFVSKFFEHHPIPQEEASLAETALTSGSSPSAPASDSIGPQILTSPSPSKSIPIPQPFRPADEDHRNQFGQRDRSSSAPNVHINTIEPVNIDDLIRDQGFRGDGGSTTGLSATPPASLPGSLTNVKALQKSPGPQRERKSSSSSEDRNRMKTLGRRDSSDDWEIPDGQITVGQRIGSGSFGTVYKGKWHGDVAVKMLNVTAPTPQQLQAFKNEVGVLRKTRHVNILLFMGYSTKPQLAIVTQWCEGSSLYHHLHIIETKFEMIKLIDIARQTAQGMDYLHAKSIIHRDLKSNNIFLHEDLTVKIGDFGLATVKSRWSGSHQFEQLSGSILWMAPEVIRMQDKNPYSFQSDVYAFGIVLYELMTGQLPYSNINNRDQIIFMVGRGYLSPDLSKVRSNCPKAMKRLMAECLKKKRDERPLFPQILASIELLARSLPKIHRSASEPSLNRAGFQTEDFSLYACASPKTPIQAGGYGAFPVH
Series [3] deals with Protein cereblon/Serine/threonine-protein kinase B-raf (Homo sapiens), P15056+Q96SW2 [V600E]. In words: Protac activity at CRBN/BRAF V600E mutant in human A375 cells assessed as induction of BRAF V600E mutant degradation at 1 to 1000 nM incubated for 16 hrs by immunoblotting. It counts as cell-based. In short, it runs like this: (§1)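 A375 cells (BRAF-V600E, DMEM with 10% FBS, 37 °C, 5% CO2) were exposed to DMSO or a serial dilution of degrader for 16 h. Cells were lysed in cold RIPA with protease and phosphatase inhibitors, protein was measured by BCA, and samples were run on SDS-PAGE. Blots were probed for BRAF, p-ERK1/2 and α-tubulin, detected by ECL, and bands were quantitated.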

Series [4] deals with A-375. Description: Cytotoxicity in human A375 cells assessed as reduction in cell viability by Cell-titer-Lumi assay. It counts as functional, cell-based. Put shortly: (§2)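 Cells grown in DMEM with 10% FBS at 37 °C, 5% CO2. Seeded at 2000 cells/well, then treated across a 12-point serial dilution. Viability read after three days by CellTiter-Lumi luminescence. IC50 obtained by nonlinear least-squares regression of dose-response curves. Lines STR-authenticated and mycoplasma-free.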

A further series concerns HT-29. Description: Cytotoxicity in human HT-29 cells assessed as reduction in cell viability by Cell-titer-Lumi assay. It counts as functional, cell-based. In short, it runs like this: as §2
The next series concerns HaCaT. In words: Cytotoxicity in human HaCaT cells assessed as reduction in cell viability at 10 nM to 10 uM by Cell-titer-Lumi assay. It counts as cell-based. Put shortly:
as §2

Another series deals with WI-38. In words: Cytotoxicity in human WI38 cells assessed as reduction in cell viability at 10 nM to 10 uM by Cell-titer-Lumi assay. Particulars: wi-38, 10 nM to 10 uM. It counts as cell-based. In short, it runs like this:
as §2

A further series has as its system IMR-90. Description: Cytotoxicity in human IMR90 cells assessed as reduction in cell viability at 10 nM to 10 uM by Cell-titer-Lumi assay. It counts as cell-based. Particulars: imr-90, 10 nM to 10 uM. Put shortly:
as §2

Series [5] deals with Serine/threonine-protein kinase B-raf (Homo sapiens), P15056 [V600E]. Description: Potency index, ratio of Kd for vemurafenib to Kd of test compound for binding affinity to DNA-tagged BRAF (unknown origin) V600E mutant by KINOMEscan assay.
Chain of Serine/threonine-protein kinase B-raf (Homo sapiens), P15056 [V600E] (P15056 whole entry V600E): as the sequence (P15056 whole entry) above, with V600E counted along it
The target in series [6] is T1, Serine/threonine-protein kinase B-raf. Description: Potency index, ratio of Kd for vemurafenib to Kd of test compound for binding affinity to DNA-tagged BRAF (unknown origin) by KINOMEscan assay.
For series [7], the system named is Protein cereblon/Serine/threonine-protein kinase B-raf (Homo sapiens), P15056+Q96SW2 [V600E]. Description: Protac activity at CRBN/BRAF V600E mutant in human A375 cells assessed as reduction in BRAF V600E mutant-mediated ERK phosphorylation at 1 to 1000 nM incubated for 16 hrs by immunoblotting. It counts as cell-based. In short, it runs like this:
as §1
(In general: A western blot detects proteins with antibodies after separation by electrophoresis.)

The target in series [8] is T2, Protein cereblon/Serine/threonine-protein kinase B-raf (Homo sapiens) (UniProt P15056+Q96SW2). In words: Protac activity at CRBN/BRAF in human A549 cells assessed as induction of BRAF degradation at 1 to 1000 nM incubated for 16 hrs by immunoblotting. It counts as cell-based. Put shortly: (§3)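 A549 cells carrying wild-type BRAF (DMEM, 10% FBS) were treated with DMSO or a 3-fold serial dilution of compound for 16 h. BRAF was read by immunoblotting: RIPA lysis, BCA protein assay, SDS-PAGE, anti-BRAF antibody with α-tubulin as loading control, ECL detection and densitometric quantitation.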
T2 sequence (P15056 whole entry, looked up): as the sequence (P15056 whole entry) above
T2 sequence (Q96SW2 whole entry, looked up): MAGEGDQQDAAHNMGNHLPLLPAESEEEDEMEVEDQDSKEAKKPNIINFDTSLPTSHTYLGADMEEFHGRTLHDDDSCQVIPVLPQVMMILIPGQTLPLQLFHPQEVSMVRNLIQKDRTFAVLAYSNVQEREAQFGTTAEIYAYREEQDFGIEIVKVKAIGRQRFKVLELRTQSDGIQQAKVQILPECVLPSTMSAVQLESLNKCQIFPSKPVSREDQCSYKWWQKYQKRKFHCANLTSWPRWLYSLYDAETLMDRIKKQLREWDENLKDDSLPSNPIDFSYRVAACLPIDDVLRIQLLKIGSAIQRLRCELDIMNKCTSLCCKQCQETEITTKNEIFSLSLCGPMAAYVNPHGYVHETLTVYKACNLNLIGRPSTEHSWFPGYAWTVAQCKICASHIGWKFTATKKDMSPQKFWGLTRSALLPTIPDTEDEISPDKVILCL

Series [9] relates to Protein cereblon/Serine/threonine-protein kinase B-raf (Homo sapiens), P15056+Q96SW2 [V600E]. Description: Protac activity at CRBN/BRAF V600E mutant kinase domain (unknown origin) expressed in human A375 cells assessed as induction of BRAF V600E mutant degradation at 1 to 1000 nM incubated for 16 hrs by immunoblotting. It counts as cell-based. Put shortly:
(§4)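 A375 lines stably expressing the BRAF-V600E or wild-type BRAF kinase domain were made by lentiviral transduction and kept in 1 µg/mL puromycin. They were treated with DMSO or a 3-fold serial dilution of compound for 16 h. Kinase-domain levels were read by immunoblotting of RIPA lysates with ECL and band quantitation.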

Series [10] has as its target T2, Protein cereblon/Serine/threonine-protein kinase B-raf (Homo sapiens). Description: Protac activity at CRBN/BRAF kinase domain (unknown origin) expressed in human A375 cells assessed as induction of BRAF degradation at 1 to 1000 nM incubated for 16 hrs by immunoblotting. It counts as cell-based. Put shortly: as §4
In series [11] the test system is A-375. In words: Inhibition of colony formation in human A375 cells at 40 to 1000 nM incubated for 7 days by crystal violet staining based assay. It counts as functional, cell-based. Put shortly: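 A375 plated at 200 cells/well, dosed the following day with DMSO or compound. After seven days, cells fixed and stained with 0.5% crystal violet, and colonies counted. Data as mean ± SD; Student's t-test against corresponding control groups.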

In series [12] the test system is Protein cereblon/Serine/threonine-protein kinase B-raf (Homo sapiens), P15056+Q96SW2 [V600E]. In words: Protac activity at CRBN/BRAF V600E mutant in human A375 cells assessed as induction of BRAF V600E mutant degradation at 500 nM incubated for 6 hrs after 1 hr pre-treatment with 10 uM pomalidomide by immunoblotting.
For series [13] the test system is unchanged. In words: Protac activity at CRBN/BRAF V600E mutant in human A375 cells assessed as induction of BRAF V600E mutant degradation at 500 nM incubated for 6 hrs after 1 hr pre-treatment with 20 uM proteasome inhibitor MG132 by immunoblotting.
Series [14] has the same test system. In words: Protac activity at CRBN/BRAF V600E mutant in human A375 cells assessed as induction of BRAF V600E mutant degradation at 500 nM incubated for 6 hrs after 1 hr pre-treatment with 200 nM proteasome inhibitor bortezomib by immunoblotting.
Series [15] shares this test system. In words: Protac activity at CRBN/BRAF V600E mutant in human A375 cells assessed as induction of BRAF V600E mutant degradation at 500 nM incubated for 6 hrs after 1 hr pre-treatment with 1 uM NEDD8-activating enzyme inhibitor […] by immunoblotting.
Series [16] shares this test system. In words: Protac activity at CRBN/BRAF V600E mutant in human A375 cells assessed as reduction in BRAF V600E mutant-mediated ERK phosphorylation at 1 to 1000 nM incubated for 2 hrs by immunoblotting. It counts as cell-based.
Series [17] has as its target T2, Protein cereblon/Serine/threonine-protein kinase B-raf (Homo sapiens). Description: Protac activity at CRBN/BRAF in human A549 cells assessed as induction of BRAF degradation at 15 to 1000 nM incubated for 16 hrs by immunoblotting. It counts as cell-based. Put shortly: as §3

As for `CCCS(=O)(=O)Nc1ccc(F)c(C(=O)c2c[nH]c3ncc(-c4ccc(CNC(=O)CCCCNc5ccc6c(c5)C(=O)N(C5CCC(=O)N(C)C5=O)C6=O)cc4)cc23)c1F` (centres undefined), the pKd – broadly, −log10 of the Kd, conventionally taken in molar units – was 8.14 in series [1] and 8.29 in series [2]. The outcome in [3] was inactive. Besides, the results for the pIC50 with A-375 [4] and in the series on HT-29 were 6.31 and 6.34, respectively. The Activity entry in the series on HaCaT, in the series on WI-38 and in the series on IMR-90 was “Non-Toxic” throughout.
In the case of `CCCS(=O)(=O)Nc1ccc(F)c(C(=O)c2c[nH]c3ncc(-c4ccc(CNC(=O)CCCCNc5ccc6c(c5)C(=O)N(C5CCC(=O)NC5=O)C6=O)cc4)cc23)c1F` (centres undefined), the figures for the negative logarithm of the Kd (pKd) in series [1] and in series [2] were 7.84 and 8.02, respectively. For the same molecule, the Ratio in series [5] and in series [6] was 4 to 5 throughout. Also, the Activity entry is “Dose-dependent effect” in [3]; “Dose-dependent effect” in series [7]; “Non-Toxic” in the series with HaCaT; “Non-Toxic” in the series with WI-38; “Non-Toxic” in the series with IMR-90. Further, the result in [8], in series [10], in [12], in series [13], in [14] and in series [15] was inactive. For the same molecule, the outcome in series [9] was Active. The inhibition entry in the series on A-375 [11] is “Active”. Moreover, the figures for the pIC50 in the series on A-375 [4] and in the series on HT-29 were 6.30 and 6.91, respectively.
Take `CCCS(=O)(=O)Nc1ccc(F)c(-n2cc(-c3cncnc3)c3nc(N(C)C4CCN(C(=O)CCOCCOCCOCCNc5cccc6c5C(=O)N(C5CCC(=O)NC5=O)C6=O)CC4)ccc32)c1F` (centres undefined): the figures for the pKd in series [1] and in [2] were 8.70 and 8.62, respectively. In addition, the Activity result in series [3] was “Dose-dependent effect”; in series [7], “Dose-dependent effect”; in the series with HaCaT, “Non-Toxic”; in the series with WI-38, “Non-Toxic”; in the series with IMR-90, “Non-Toxic”. The result in series [16] and in [9] was Active. Also, the outcome in series [17], in series [10], in series [12], in [13], in series [14] and in series [15] was inactive. Moreover, the inhibition entry in the series with A-375 [11] was “Active”. In addition, the figures for the pIC50 in the series on A-375 [4] and in the series with HT-29 were 7.33 and 7.29, respectively.
Consider `CCCS(=O)(=O)Nc1ccc(F)c(-n2cc(-c3cncnc3)c3nc(N(C)C4CCN(C(=O)CCOCCOCCOCCNc5cccc6c5C(=O)N(C5CCC(=O)N(C)C5=O)C6=O)CC4)ccc32)c1F` (centres undefined), for which the results for the pKd in series [1] and in [2] were 8.57 and 8.59, respectively. For the same molecule, the outcome in [3] was inactive. In addition, the results for the pIC50 with A-375 [4] and in the series with HT-29 were 6.72 and 6.46, respectively. Also, the Activity result in the series on HaCaT, in the series on WI-38 and in the series with IMR-90 was “Non-Toxic” throughout.
Turning to `CCCS(=O)(=O)Nc1ccc(F)c(C(=O)c2c[nH]c3ncc(-c4ccc(Cl)cc4)cc23)c1F` [VEMURAFENIB], the figures for the pIC50 in the series on A-375 [4] and in the series on HT-29 were 6.94 and 6.79, respectively.
Take `CCCS(=O)(=O)Nc1ccc(F)c(-n2cc(-c3cncnc3)c3nc(N(C)C4CCN(CC)CC4)ccc32)c1F` [XP-102]: the figures for the negative logarithm of the Kd (pKd) in series [1] and in series [2] were 9.48 and 9.43, respectively. Further, the pIC50 (in general, the IC50 on a negative log10 scale, so that one unit is a factor of ten) was 8.20 in the series on A-375 [4] and 8.77 with HT-29.
